Publication PMC8183215 (Journal for Immunotherapy of Cancer, 2021)
Residues, ends and D or L forms follow the SMILES beside them.

Assay: In vitro plasma stability
Assay type: in vitro ADME
Settings: rat, pH 7.4
In short: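 Test compound prepared as a 1000 ng/mL stock in 0.01 M Tris-HCl (pH 7.4), then mixed in equal volume with rat plasma and incubated at 37 °C. Samples were taken at 0, 2, 5, 10, 30 and 60 min, and methanol was added to precipitate protein. After centrifugation at 12 000 rpm for 15 min and a second spin of the supernatant, UPLC-MS peak areas gave the half-life.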

SMILES | half-life at 500 ng/mL [min]
CC(C)C[C@H](NC(=O)[C@H](CCCCN)NC(=O)[C@H](CCCNC(=N)N)NC(=O)[C@@H]1CCCN1C(=O)[C@H](CCC(=O)O)NC(=O)CNC(=O)[C@H](Cc1ccc(O)cc1)NC(=O)[C@H](C)NC(=O)[C@@H](N)CO)C(=O)O [peptide 1] (H-SAYGEPRKL-OH; N-terminus and C-terminus assumed) | ~5
CC[C@H](C)[C@H](NC(=O)[C@@H](N)[C@@H](C)O)C(=O)N[C@@H](Cc1c[nH]c2ccccc12)C(=O)N[C@@H](CCSC)C(=O)N[C@@H](CC(C)C)C(=O)N[C@@H](CC(C)C)C(=O)N[C@@H](CCSC)C(=O)N[C@@H](CC(C)C)C(=O)N[C@@H](CCC(N)=O)C(=O)O [peptide 2] (H-TIWMLLMLQ-OH) | ~5
